Screening results (PubChem BioAssay)
PPC-1+TRAIL kill: PPC-1 cancer cell killing with TRAIL present | hit rate 0.41% among 220,000 | PPC-1 cells + TRAIL, ATPLite viability luminescence | cell killing (% activity), % at 4 µM or 5 µM;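 active means cell killing above 50% in the first pass at 4 µM, then a duplicate retest at 5 µM averaging 50% or more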;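 further: plate controls were cells with TRAIL plus DMSO for no effect and medium-only wells lacking cells for full effect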
STAT1 blocker: reduces IFN-gamma driven STAT1 reporter signal; NIH 3T3 STAT1-luciferase reporter, luminescence; inhibition, % at 5.5 µM; hit rate 0.35% among 200,000; AID 920;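 active means inhibition above a set limit, the mean inhibition across all tested compounds plus 3 SD, cut at about 34% in these data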;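 further: 0% = IFN-gamma with DMSO and 100% = IFN-gamma with 300 µM nifuroxazide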
STAT3 activator: STAT3 signaling activation | activation (% of control), % at 5.6 µM | hit rate 0.91% among 190,000 | AID 871 | U3A cells, IL-6 STAT3-luciferase reporter, luminescence; 100% = signal with IL-6 EC80 alone;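 active means activation above the screen-wide mean of compound activation plus 3 SD, cut at about 130% in these data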;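 further: 0% = background luminescence of wells with medium and substrate only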
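System – human U3A cells carrying STAT3-luciferase construct · Probe or stimulus – Interleukin-6, 33 ng/mL · Schedule – compound 1 h, then IL-6 6 h at 37 °C · Signal – luminescence from STAT3-driven luciferase reporter · Evaluation – percent of IL-6-only median luminescence · Benchmarks – IL-6-only high control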
STAT3 inh: inhibitors of IL-6 induced STAT3 signaling; hit rate 0.89% among 190,000; U3A cells, IL-6 STAT3-luciferase reporter, luminescence; host cell line lacks STAT1; inhibition, % at 5.5 µM;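 active means inhibition above the mean inhibition across all screened compounds plus 3 SD, cut at about 44% in these data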;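 further: 0% = DMSO only wells and 100% = 100 µM nifuroxazide control wells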
TRAIL sens C8: caspase-8 TRAIL sensitization; NB7+C8 cells + TRAIL, ATPlite viability luminescence; AID 624354; inhibition (viability loss, TRAIL sensitization), % at 10 µM; hit rate 1% among 360,000;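 active means compounds causing at least 50% loss of cell viability in the single-dose screen, relative to plate controls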
An asterisk follows results filed as active; x = not tested or not shown. In the library only some 1.8% were active in any assay of this set; here they are far more common.

SMILES	PPC-1+TRAIL kill	STAT1 blocker	STAT3 activator	STAT3 inh	TRAIL sens C8
CC(=O)n1c2c(c3ccccc31)OC(N)=C(C#N)C2c1ccc(C(C)C)cc1 (stereo not given)	6	-32	165*	-73	-2
CC1(C(=O)NS(=O)(=O)c2ccccc2C(F)(F)F)CCN1C(=O)CCC1CCCC1 (stereo not given)	x	x	x	x	5
CCOC(=O)c1c(NC(=O)COc2ccccc2OCC)sc2c1CC(C)(C)NC2(C)C	x	x	x	x	91*
C(=NN1CCCCCC1)c1ccc2ccccc2n1	x	x	x	x	90*
FC(F)(F)c1cccc(-c2nc3nc(Cl)c(Cl)nc3[nH]2)c1	29	x	x	x	53*
CCCCNC(=O)c1nc(C2CCN(S(=O)(=O)c3c(OC)cccc3OC)CC2)oc1-c1ccccc1	x	x	x	x	7
O=C(CSc1nccn1-c1ncc(C(F)(F)F)cc1Cl)c1ccc(Cl)cc1	17	-36	197*	-101	7
CCc1nnc(NC(=O)CSCc2cc(=O)n3ccsc3n2)s1	x	x	x	x	-4
Cc1cccc(/C(N)=N/OC(=O)c2ccoc2C)c1	x	x	x	x	91*
CC1OC(CC(=O)O)CC2=C1C(=O)c1c(O)cccc1C2=O (stereo not given)	x	x	x	x	92*
Cc1ccc(S(=O)(=O)NCC(=O)OCC(=O)N2CC(C)OC(C)C2)cc1 (stereo not given)	x	x	x	x	-3
CC(=O)Nc1ccc(NC(=O)COC(=O)c2ccc(S(=O)(=O)N(C)c3ccccc3)cc2)cc1	x	x	x	x	0
O=C(O)C(=Cc1cccc([N+](=O)[O-])c1)c1ccccc1	x	x	x	x	-4
CC(C)c1ccc(/C=N/NC(=O)c2c(Cl)cnn2C)cc1	42	-43	90	15	83*
Cc1cc(C)cc(NC(=O)c2cc(C)n(Cc3cccs3)c2C)c1	42	x	x	x	51*
O=C(NCCc1ccc(Cl)cc1)C1CCC(CNc2c(N3CCCCC3)c(=O)c2=O)CC1 (stereo not given)	-1	0	103	-4	51*
CCN(CC)C(=O)CSc1nc2ccc(NC(=O)CSc3nnc(COc4ccccc4C)n3C)cc2s1	4	2	95	17	7
CCSc1nc2c([nH]c3ccccc32)c(=O)n1C	9	-2	111	-8	-1
Nc1nnnn1/N=C/C=C/c1ccccc1	-4	-8	102	1	-4
COC(=O)C1=C(C)NC(C)=C(C(=O)OC)C1c1ccc2ccccc2n1	29	2	100	7	1
COC(=O)c1cc(OCC(=O)Nc2ccc3c(c2)CCC3)cc(C(=O)OC)c1	x	x	x	x	94*
NC(CCc1ccccc1)c1csc(NC(=O)Nc2ccccc2Oc2ccccc2)n1 (stereo not given)	x	x	x	x	87*
CC1=NC(=O)C(N=Nc2ccccc2C)N1c1ccccc1 (stereo not given)	x	-6	106	-4	x
c1ccc(-c2cnc(-c3ccccc3)nn2)cc1	x	x	x	x	52*
Nc1ccc(Oc2cccc(Oc3ccc(N)cc3)c2)cc1	22	39*	60	51*	5
SMILES	PPC-1+TRAIL kill	STAT1 blocker	STAT3 activator	STAT3 inh	TRAIL sens C8
COCCN(C(=O)c1ccc2c(c1)C(=O)N(c1ccccc1Cl)C2=O)c1c(N)n(CC(C)C)c(=O)[nH]c1=O	x	x	x	x	-7
COc1ccccc1C(=O)NNC(=O)c1ccc(O)cc1	x	x	x	x	7
O=C1C(=O)c2ccccc2C(O)=C1c1ccccc1F	-2	x	x	x	0
C[C@@H]1CN([C@@H](C)CO)C(=O)c2cc(NC(=O)CCN3CCOCC3)ccc2O[C@@H]1CN(C)C(=O)Nc1ccccc1	x	x	x	x	-4
COc1nc(-c2ccccc2)nnc1-c1ccccc1	6	-61	153*	-62	16
COc1ccc(NC(=O)CSc2ccccn2)cc1OC	14	4	104	0	0
CCOc1ccc(C(=O)O/N=C(\N)c2ccccn2)cc1OCC	x	x	x	x	79*
CCCCn1c(/C=N/Nc2nc3ccccc3[nH]2)nc2ccccc21	0	-13	105	-11	27
O=C(Nc1nc(-c2ccc(S(=O)(=O)N3CCCCCC3)cc2)cs1)c1ccccc1	-3	17	74	34	34
CCCCCCCCCCCCCCCC[n+]1ccc(C(N)=O)cc1	50	2	96	6	71*
CN(C(=O)COC(=O)c1cnc(Cl)c(Cl)c1)C1CCCCC1	x	x	x	x	69*
CCCCCCCCCCCC1N=C(N)NC(CCCO)=C1C(=O)OC (stereo not given)	x	x	x	x	63*
CCOc1ccc(NC(=O)c2ccccc2OC)cc1	8	-23	133*	-34	16
CCCn1c(C)cc(C(=O)COC(=O)c2cc(S(=O)(=O)NCC(C)C)c(Cl)cc2Cl)c1C	-11	3	110	-7	94*
CCNC(=O)C1(C)CCCN(Cc2ccc(-n3ccnc3)cc2)C1 (stereo not given)	x	x	x	x	-19
COc1ccc(NC(=O)Nc2nc(C(N)CC(C)C)cs2)cc1 (stereo not given)	x	x	x	x	7
CCOC1=C2CN(S(=O)(=O)c3ccccc3)[C@H](c3ccccc3)C[C@H]2n2c(=O)n(-c3ccccc3)c(=O)n2C1	x	x	x	x	8
CC(NC(=O)CCl)c1ccc(Cl)c(Cl)c1 (stereo not given)	12	1	85	17	61*
CN=c1scc(-c2ccccc2F)n1/N=C(\C)c1cccnc1	42	-34	98	2	63*
Clc1cc(Sc2ccc(Br)cc2)nnc1-c1ccccc1	25	2	138*	-48	4
COc1ccc(C)cc1N(C(=O)c1cccc(F)c1)c1nc2ccccc2s1	-4	-5	134*	-35	3
CC1Oc2ccccc2C=C1/C=N/NC(=O)c1ccccc1O (stereo not given)	28	-3	89	12	50*
COc1cc(/C=N/NC(=S)Nc2cccc(C(=O)O)c2)ccc1O	27	71*	16	97*	35
CC(C)c1ccc(N=Cc2c(O)c3ccccc3oc2=O)cc1	x	x	x	x	3
CCN(CC)C(=O)C1=C(C)N(CCC2=CCCCC2)C(=O)C(CC(=O)NCCCN(C)C)C1 (stereo not given)	x	x	x	x	-24
SMILES	PPC-1+TRAIL kill	STAT1 blocker	STAT3 activator	STAT3 inh	TRAIL sens C8
COc1ccc(-c2nc3c([nH]2)c(=O)n(C)c(=O)n3C)c(OC)c1	4	-2	134*	-37	6
O=C(CNC(=O)c1cccc(F)c1)N/N=C/c1cccs1	x	x	x	x	-10
CCCc1cc(C(=O)NNC(=S)NC2CCCCC2)cs1	x	x	x	x	-13
CN1CCN(CCCNC(=O)c2ccc3c(Cl)c4c(nc3c2)CCCC4)CC1	x	x	x	x	0
Cc1cccc(C2c3[nH]c4ccccc4c3CCN2C(=O)CN2CCOC2=O)n1 (stereo not given)	2	5	134*	-37	0
Nc1ccc2c(c1)C(=O)C(=O)c1ccccc1-2	33	13	72	39	97*
COc1cc(C(=O)Oc2ccccc2/C=N/NC(=O)c2ccc(C)cc2)cc(OC)c1OC	47	-22	87	17	50*
c1csc(-c2ccc(N3CCOCC3)nn2)c1	x	x	x	x	60*
